Test results as given in ChEMBL document CHEMBL1795215, “Design, synthesis and biological assessment of novel N-substituted 3-(phthalimidin-2-yl)-2,6-dioxopiperidines and 3-substituted 2,6-dioxopiperidines for TNF-α inhibitory activity” (Bioorg Med Chem, 2011).

Key:
[1] = test system: RAW264.7; experiment: Inhibition of LPS-induced TNFalpha production in mouse RAW264.7 cells assessed as TNFalph activity at 30 uM by ELISA relative to untreated control; assay type: functional; set-up: scale not given: the % may be the effect or the level left
Outline: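 RAW 264.7 cells were cultured and exposed to compound at 30 μM together with LPS. TNF-α protein in the culture medium was quantified by a mouse TNF-α-specific ELISA and expressed as % of the appropriate control. Values are mean ± S.E.M., n = 3, with Student's t-test (P<0.05 significant).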

[2] = Toxicity against mouse RAW264.7 cells assessed as cell viability at 30 uM by Cell titer 96 squeous one solution cell proliferation assay untreated control; assay type: cell-based; settings: read-out: Activity
Outline: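 Viability of RAW 264.7 cells given 30 μM compound with LPS was read by CellTiter 96 Aqueous One tetrazolium dye formation, with absorbance at 490 nm. Results are % change in O.D. versus the appropriate control, mean ± S.E.M., n = 3, with Student's t-test (P<0.05 significant).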

[3] = test system: RAW264.7; experiment: Inhibition of LPS-induced TNFalpha production in mouse RAW264.7 cells assessed as TNFalph activity at 30 uM by ELISA relative to thalidomide; assay type: functional
Outline: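 LPS-stimulated RAW 264.7 cells were treated at 30 μM, and TNF-α in the medium was measured by mouse TNF-α ELISA as % of vehicle control (n = 3). Fold activity relative to thalidomide = (100 − compound TNF-α % control)/(100 − thalidomide TNF-α % control).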

SMILES	Activity [1]	viability at 30 µM [2]	fold change (FC) [3]
O=C1CCC(N2Cc3ccccc3C2=O)C(=O)N1CSC(=S)NC1CCCCC1 (stereo unspecified)	55%	103%	45
O=C1CCC(N2Cc3ccccc3C2=O)C(=O)N1CSC(=S)N1CCCCC1 (stereo unspecified)	96%	112%	4
O=C1CCCC(=O)N1CN1C(=O)CCC(N2Cc3ccccc3C2=O)C1=O (stereo unspecified)	79%	102%	21
O=C1CCC(N2Cc3ccccc3C2=O)C(=O)N1CN1C(=S)CCCC1=S (stereo unspecified)	63%	94%	37
O=C1CCC(N2Cc3ccccc3C2=O)C(=O)N1CN1C(=O)c2ccccc2C1=O (stereo unspecified)	88%	98%	12
O=C1CCC(N2Cc3ccccc3C2=O)C(=O)N1CN1C(=S)c2ccccc2C1=S (stereo unspecified)	52%	82%	48
O=C1CCC(N2S(=O)(=O)c3ccccc3S2(=O)=O)C(=O)N1 (stereo unspecified)	55%	109%	45
N=C1N/C(=N\C2CCC(=O)NC2=O)c2ccccc21 (stereo unspecified)	61%	116%	39
N=C1c2ccccc2C(=O)N1C1CCC(=O)NC1=O (stereo unspecified)	67%	84%	33
O=C1CCC(N2C(=O)c3cccnc3C2=O)C(=O)N1 (stereo unspecified)	104%	95%	-4
O=C1CCC(N2C(=O)c3ccncc3C2=O)C(=O)N1 (stereo unspecified)	96%	96%	4
Nc1cccc2c1CN(C1CCC(=O)NC1=O)C2=O (stereo unspecified) [LENALIDOMIDE]	109%	106%	-9
